According to ChEMBL document CHEMBL1131231, “New azole antifungals. 2. Synthesis and antifungal activity of heterocyclecarboxamide derivatives of 3-amino-2-aryl-1-azolyl-2-butanol” (1998):
Converted amounts (≈) assume the structure as drawn.

Legend:
Assay type in all cases: functional
[1] = test system: Candida albicans; test: In vivo antifungal activity against murine candidosis model after peroral administration with 1 mg/kg at various time intervals. (percent protection for 100% mortality with fluconazole-treated group.); conditions: route oral
In short: (§1)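 Male mice, groups of 10, infected iv with 0.2 mL Candida albicans at (2–8) × 10⁷ cfu/mL. Oral suspension in 1% Tween + 0.2% carboxymethylcellulose in water, given 1, 4 and 24 h post-infection; vehicle controls and a fluconazole group at the same dose. Survival scored on days 1, 2, 3, 5, 7, 9, reported as % surviving on the day untreated, or fluconazole-treated, mortality reached 100%.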

[2] = test system: Candida albicans; test: In vivo antifungal activity against murine candidosis model after peroral administration with 1 mg/kg at various time intervals. (percent protection for 100% mortality with untreated group); conditions: route oral; in short: as §1
[3] = The compound was tested in vitro for antifungal activity against 10 yeasts.
In short: (§2)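 Agar dilution on Kimmig's agar with 0.5% glycerol; ATCC or clinical isolates, inocula at 10⁵ cfu/mL. Drugs from 800 μg/mL stock in 50% ethanol, 2-fold serial dilutions 80 to 0.03 μg/mL in plates. Incubated 25 °C, 48 h for yeasts, 120 h for filamentous fungi. Value is geometric mean of MICs (μg/mL); >80 taken as 160, ≤0.03 as 0.03.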

[4] = The compound was tested in vitro for antifungal activity against 6 filamentous fungi.; in short: as §2
[5] = test system: Candida albicans; test: In vivo antifungal activity against murine candidosis model after peroral administration with 0.5 mg/kg at various time intervals. (percent protection for 100% mortality with untreated group); conditions: route oral; in short: as §1
[6] = test system: Candida albicans; test: In vivo antifungal activity against murine candidosis model after peroral administration with 0.5 mg/kg at various time intervals. (percent protection for 100% mortality with fluconazole-treated group.); conditions: route oral; in short: as §1

SMILES	Protection [1]	Protection [2]	MIC [3]	MIC [4]	Protection [5]	Protection [6]
C[C@@H](n1cnc2cc(-c3ccc(C(=N)NC#N)cc3)sc2c1=O)[C@](O)(Cn1cncn1)c1ccc(F)cc1F	<20%	100%	2.7 µg/mL (≈ 4.94 µM)	80 µg/mL (≈ 146 µM)	–	–
Cc1nc(COc2ccc(Cl)cc2)sc1C(=O)N[C@H](C)[C@](O)(Cn1cncn1)c1ccc(F)cc1F	–	–	0.6 µg/mL (≈ 1.12 µM)	2.9 µg/mL (≈ 5.43 µM)	30%	0%
C[C@@H](NC(=O)c1ccc(Cl)cc1)[C@](O)(Cn1cncn1)c1ccc(F)cc1F	–	–	3.9 µg/mL (≈ 9.59 µM)	11 µg/mL (≈ 27 µM)	0%	0%
Cc1nc(-c2ccc(Br)cc2)sc1C(=O)N[C@H](C)[C@](O)(Cn1cncn1)c1ccc(F)cc1F	–	–	0.6 µg/mL (≈ 1.09 µM)	1.8 µg/mL (≈ 3.28 µM)	100%	90%
Cc1nc(-c2ccc(C#N)cc2)sc1C(=O)N[C@H](C)[C@](O)(Cn1cncn1)c1ccc(Cl)cc1Cl	–	–	0.4 µg/mL (≈ 0.758 µM)	5 µg/mL (≈ 9.48 µM)	100%	100%
Cc1c(C(=O)N[C@H](C)[C@](O)(Cn2cncn2)c2ccc(F)cc2F)cnn1-c1cc(Cl)cc(Cl)c1	0%	20%	19 µg/mL (≈ 36.4 µM)	> 80 µg/mL	–	–
Cc1c(C(=O)N[C@H](C)[C@](O)(Cn2cncn2)c2ccc(F)cc2F)cnn1-c1ccc(C(F)(F)F)cc1	80%	100%	1.7 µg/mL (≈ 3.27 µM)	13 µg/mL (≈ 25 µM)	–	–
C[C@@H](n1cnc2cc(-c3ccc([N+](=O)[O-])cc3)sc2c1=O)[C@](O)(Cn1cncn1)c1ccc(F)cc1F	90%	100%	5.9 µg/mL (≈ 11.2 µM)	> 80 µg/mL	–	–
Cc1nc(S(=O)(=O)c2ccc(Cl)cc2)sc1C(=O)N[C@H](C)[C@](O)(Cn1cncn1)c1ccc(F)cc1F	–	–	7.6 µg/mL (≈ 13.4 µM)	> 80 µg/mL	0%	0%
C[C@@H](NC(=O)c1nnc(-c2ccc(Cl)cc2)o1)[C@](O)(Cn1cncn1)c1ccc(F)cc1F	–	–	49 µg/mL (≈ 103 µM)	> 80 µg/mL	10%	0%
C[C@@H](n1cnc2cc(-c3ccc(C4=NCCO4)cc3)sc2c1=O)[C@](O)(Cn1cncn1)c1ccc(F)cc1F	20%	100%	1.9 µg/mL (≈ 3.46 µM)	> 80 µg/mL	–	–
Cc1c(C(=O)N[C@H](C)[C@](O)(Cn2cncn2)c2ccc(F)cc2F)cnn1-c1ccc(F)cc1F	0%	0%	5.3 µg/mL (≈ 10.9 µM)	63 µg/mL (≈ 129 µM)	–	–
Cc1c(C(=O)N[C@H](C)[C@](O)(Cn2cncn2)c2ccc(F)cc2F)cnn1-c1ccccc1Cl	0%	0%	11 µg/mL (≈ 22.6 µM)	> 80 µg/mL	–	–
CC(C)c1c(C(=O)N[C@H](C)[C@](O)(Cn2cncn2)c2ccc(F)cc2F)cnn1-c1ccc(Cl)cc1	0%	60%	3.3 µg/mL (≈ 6.41 µM)	> 80 µg/mL	–	–
C[C@@H](n1cnc2cc(-c3ccc(F)cc3)sc2c1=O)[C@](O)(Cn1cncn1)c1ccc(F)cc1F	100%	100%	0.4 µg/mL (≈ 0.804 µM)	2.2 µg/mL (≈ 4.42 µM)	–	–
C[C@@H](NC(=O)c1cnn(-c2ccc(Cl)cc2)c1)[C@](O)(Cn1cncn1)c1ccc(F)cc1F	50%	100%	1.9 µg/mL (≈ 4.02 µM)	> 80 µg/mL	–	–
CSc1ccc(-c2cc3ncn([C@H](C)[C@](O)(Cn4cncn4)c4ccc(F)cc4F)c(=O)c3s2)cc1	0%	30%	5.5 µg/mL (≈ 10.5 µM)	> 80 µg/mL	–	–
Cc1c(S(=O)(=O)c2ccc(Cl)cc2)csc1C(=O)N[C@H](C)[C@](O)(Cn1cncn1)c1ccc(F)cc1F	0%	70%	1.6 µg/mL (≈ 2.82 µM)	11 µg/mL (≈ 19.4 µM)	–	–
Cc1c(C(=O)N[C@H](C)[C@](O)(Cn2cncn2)c2ccc(F)cc2F)cnn1-c1ccc(Cl)cc1	60%	80%	1.8 µg/mL (≈ 3.7 µM)	16 µg/mL (≈ 32.9 µM)	–	–
Cc1cc2ncc(C(=O)N[C@H](C)[C@](O)(Cn3cncn3)c3ccc(F)cc3F)c(C)n2n1	0%	20%	70 µg/mL (≈ 159 µM)	> 80 µg/mL	–	–
Cc1nc(-c2ccc(Cl)cc2)sc1C(=O)N[C@H](C)[C@](O)(Cn1cncn1)c1ccc(F)cc1F	–	–	0.8 µg/mL (≈ 1.59 µM)	1.2 µg/mL (≈ 2.38 µM)	100%	100%
C[C@@H](n1cnc2cc(-c3ccc(C(=N)NO)cc3)sc2c1=O)[C@](O)(Cn1cncn1)c1ccc(F)cc1F	0%	90%	2.4 µg/mL (≈ 4.46 µM)	> 80 µg/mL	–	–

SMILES	Protection [1]	Protection [2]	MIC [3]	MIC [4]	Protection [5]	Protection [6]
Cc1nc(-c2ccc(C#N)cc2)sc1C(=O)N(C)[C@H](C)[C@](O)(Cn1cncn1)c1ccc(F)cc1F	–	–	0.8 µg/mL (≈ 1.57 µM)	4.5 µg/mL (≈ 8.85 µM)	100%	100%
C[C@@H](n1cnc2cc(-c3ccc(C(N)=O)cc3)sc2c1=O)[C@](O)(Cn1cncn1)c1ccc(F)cc1F	20%	100%	1.3 µg/mL (≈ 2.49 µM)	45 µg/mL (≈ 86.1 µM)	–	–
C[C@@H](NC(=O)c1cnn(-c2ccc(Cl)cc2)c1C1CC1)[C@](O)(Cn1cncn1)c1ccc(F)cc1F	0%	100%	1.8 µg/mL (≈ 3.51 µM)	> 80 µg/mL	–	–
COc1ccc(-n2ncc(C(=O)N[C@H](C)[C@](O)(Cn3cncn3)c3ccc(F)cc3F)c2C)cc1	0%	0%	6.1 µg/mL (≈ 12.6 µM)	23 µg/mL (≈ 47.7 µM)	–	–
C[C@@H](NC(=O)c1cnn(-c2ccc(Cl)cc2)c1C(C)(C)C)[C@](O)(Cn1cncn1)c1ccc(F)cc1F	0%	0%	4.6 µg/mL (≈ 8.7 µM)	> 80 µg/mL	–	–
C[C@@H](NC(=O)c1csc(-c2ccc(Cl)cc2)n1)[C@](O)(Cn1cncn1)c1ccc(F)cc1F	–	–	4.5 µg/mL (≈ 9.18 µM)	> 80 µg/mL	0%	0%
CC(=O)ONC(=N)c1ccc(-c2nc(C)c(C(=O)N[C@H](C)[C@](O)(Cn3cncn3)c3ccc(F)cc3F)s2)cc1	–	–	14 µg/mL (≈ 24.6 µM)	45 µg/mL (≈ 79 µM)	70%	0%
Cc1nc(-c2ccc(C#N)cc2)sc1C(=O)N[C@H](C)[C@](O)(Cn1cncn1)c1ccccc1F	–	–	1.5 µg/mL (≈ 3.15 µM)	5 µg/mL (≈ 10.5 µM)	100%	60%
C[C@@H](NC(=O)c1ccc(-c2ccc(C#N)cc2)s1)[C@](O)(Cn1cncn1)c1ccc(F)cc1F	–	–	0.8 µg/mL (≈ 1.67 µM)	> 80 µg/mL	100%	100%
C[C@@H](n1cnc2cc(-c3ccc(S(C)(=O)=O)cc3)sc2c1=O)[C@](O)(Cn1cncn1)c1ccc(F)cc1F	0%	40%	2.3 µg/mL (≈ 4.12 µM)	> 80 µg/mL	–	–
Cc1nn(-c2ccc(Cl)cc2)c(C)c1C(=O)N[C@H](C)[C@](O)(Cn1cncn1)c1ccc(F)cc1F	20%	90%	1.5 µg/mL (≈ 2.99 µM)	8.9 µg/mL (≈ 17.8 µM)	–	–
Cc1c(C(=O)N[C@H](C)[C@](O)(Cn2cncn2)c2ccc(F)cc2F)cnn1-c1cccc(C(F)(F)F)c1	0%	100%	4.6 µg/mL (≈ 8.84 µM)	20 µg/mL (≈ 38.4 µM)	–	–
CCCc1c(C(=O)N[C@H](C)[C@](O)(Cn2cncn2)c2ccc(F)cc2F)cnn1-c1ccc(Cl)cc1	0%	100%	1.9 µg/mL (≈ 3.69 µM)	36 µg/mL (≈ 69.9 µM)	–	–
C[C@@H](NC(=O)c1ccc(-c2ccc(Cl)cc2)o1)[C@](O)(Cn1cncn1)c1ccc(F)cc1F	–	–	1.5 µg/mL (≈ 3.17 µM)	> 80 µg/mL	0%	0%
C[C@@H](NC(=O)c1nc(-c2ccc(Cl)cc2)no1)[C@](O)(Cn1cncn1)c1ccc(F)cc1F	–	–	2.1 µg/mL (≈ 4.42 µM)	80 µg/mL (≈ 168 µM)	80%	10%
C[C@@H](NC(=O)c1ccc(-c2ccc(Cl)cc2)s1)[C@](O)(Cn1cncn1)c1ccc(F)cc1F	–	–	0.2 µg/mL (≈ 0.409 µM)	3.5 µg/mL (≈ 7.16 µM)	100%	100%
Cc1nc(-c2ccc(Cl)cc2)oc1C(=O)N[C@H](C)[C@](O)(Cn1cncn1)c1ccc(F)cc1F	–	–	3.7 µg/mL (≈ 7.58 µM)	40 µg/mL (≈ 82 µM)	40%	0%
Cc1nc(-c2ccccc2)sc1C(=O)N[C@H](C)[C@](O)(Cn1cncn1)c1ccc(F)cc1F	–	–	1.4 µg/mL (≈ 2.98 µM)	7.6 µg/mL (≈ 16.2 µM)	30%	0%
Cc1nc(-c2ccc(Cl)cc2)n(C)c1C(=O)N[C@H](C)[C@](O)(Cn1cncn1)c1ccc(F)cc1F	–	–	2.6 µg/mL (≈ 5.19 µM)	18 µg/mL (≈ 35.9 µM)	100%	0%
C[C@@H](NC(=O)c1sc(-c2ccc(C3N=NN=N3)cc2)nc1C(F)(F)F)[C@](O)(Cn1cncn1)c1ccc(F)cc1F	–	–	75 µg/mL (≈ 127 µM)	> 80 µg/mL	30%	0%
CCC(C)n1ncn(-c2ccc(N3CCN(c4ccc(OC[C@@H]5CO[C@@](Cn6cncn6)(c6ccc(Cl)cc6Cl)O5)cc4)CC3)cc2)c1=O (some centres not stated) [ITRACONAZOLE]	–	–	5.2 µg/mL (≈ 7.37 µM)	63 µg/mL (≈ 89.3 µM)	0%	0%
